{"data": "Assay results of several laboratories", "effect on": "cell growth or viability", "note": "Compare with care: the assays were run in different laboratories."}
{"SMILES": "C=CC(=O)N1CCN(c2cc(-c3noc([C@@]4(C)CCCc5sc(N)c(C#N)c54)n3)nc(N3CCN(C)C[C@@H]3C)c2)CC1", "cell line": "LS-513", "time": "5 days", "measurement": "EC50", "result": "4.7 µM"}
{"SMILES": "COC(=O)COc1ccc(NC(=O)C2(c3cccc(Br)c3)CC2)c(C)c1", "cell line": "U-937", "method": "ATP luminescence", "time": "72 h", "measurement": "GI50", "result": "3.2 µM"}
{"SMILES": "CC#CC(=O)N1CC[C@@H](n2cc(-c3ccc(Oc4c(F)cccc4F)cc3)c3c(N)n[nH]c(=O)c32)C1", "cell line": "MINO", "method": "ATP luminescence", "time": "72 h", "measurement": "GI50", "result": "5.18 µM"}
{"SMILES": "CCn1c(-c2nonc2N)nc2c(C#CC(C)(C)O)ncc(OC[C@H]3CCCNC3)c21", "cell line": "UACC-903", "method": "resazurin", "time": "72 h", "measurement": "EC50", "result": "83 µM"}
{"SMILES": "CC(C)C[C@H](NC(=O)[C@H](Cc1ccccc1)NC(=O)c1cnccn1)B(O)O", "cell line": "SNU1", "method": "ATP luminescence", "measurement": "IC50", "result": "0.014 µM"}
{"SMILES": "Cc1cc(=O)oc2ccc(-c3cc(-c4cccc(Cl)c4)nc(N)n3)c(O)c12", "cell line": "KB", "method": "MTT", "concentration": "2 µg/mL", "time": "72 h", "measurement": "inhibition", "result": "0%"}
{"SMILES": "Cn1nnc2c(C(N)=O)ncn2c1=O", "cell line": "SNU1", "measurement": "EC50", "result": "243 µM"}
{"SMILES": "Cc1cc(=O)oc2ccc(-c3cc(-c4cccs4)nc(N)n3)c(O)c12", "cell line": "KB", "method": "MTT", "concentration": "128 µg/mL", "time": "72 h", "measurement": "inhibition", "result": "17%"}
{"SMILES": "COC(=O)COc1ccc(NC(=O)C2(c3ccc(Cl)cc3)CC2)c(C)c1", "cell line": "U-937", "method": "ATP luminescence", "time": "72 h", "measurement": "GI50", "result": "6 µM"}
{"SMILES": "Cc1cc(=O)oc2ccc(-c3cc(-c4ccc(Cl)cc4)nc(N)n3)c(O)c12", "cell line": "KB", "method": "MTT", "concentration": "32 µg/mL", "time": "72 h", "measurement": "inhibition", "result": "54%"}
{"SMILES": "COC(=O)COc1cccc(NC(=O)C2(c3cccc(Br)c3)CC2)c1", "cell line": "U-937", "method": "ATP luminescence", "time": "72 h", "measurement": "GI50", "result": "3.5 µM"}
{"SMILES": "Cc1ccc(-c2cc(-c3ccc4oc(=O)cc(C)c4c3O)nc(N)n2)cc1", "cell line": "KB", "method": "MTT", "concentration": "8 µg/mL", "time": "72 h", "measurement": "inhibition", "result": "0%"}
{"SMILES": "COC(=O)COc1ccc(NC(=O)C2(c3ccc(Cl)cc3)CC2)cc1Br", "cell line": "U-937", "method": "ATP luminescence", "time": "72 h", "measurement": "GI50", "result": "1.6 µM"}
